Assay results taken from the array DNA melting data of Ke et al. (doi:10.1101/2024.01.08.574731).

Tests used:
[1] = melting temperature; fluorescence melt of hairpins on a sequencing array, two-state fit, raised by 9.35 °C to match UV melts; settings: sodium 0.088 M
Procedure, shortened: (§1)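 Melting temperature and folding enthalpy were obtained by bootstrapped two-state fitting. Fits used Cy3 fluorescence of library hairpins with annealed Cy3 and quencher oligos on a sequenced MiSeq flow cell, imaged in 50 mM Na-HEPES pH 8.0, 25 mM NaCl in 2.5 °C steps up to 60 °C and normalised to pre-quench Cy3 and control constructs. Four replicates were combined by inverse-variance weighting, and fitted temperatures were raised by 9.35 °C to match UV melts.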

[2] = folding enthalpy; higher = less favourable; fluorescence melt of hairpins on a sequencing array, two-state fit; settings: sodium 0.088 M
Procedure, shortened: as §1

Row | Sequence | Tm [1] | folding enthalpy [2]
1 | GTCTGAGGAAACTCAGGC (.(((((....))))).) | 49.5 °C | -32.2 kcal/mol
2 | GCGTAATAACGC ((((....)))) | 51.6 °C | -21.1 kcal/mol
3 | GATCGCTGGGGCGATC ((((((....)))))) | 69.1 °C | -32.2 kcal/mol
4 | GTCGGGGGAAACTCCGGC (.(((.(....).))).) | 47.2 °C | -29.9 kcal/mol
5 | GCTGTAGGAAACTGTAGC (((..((....))..))) | 29.2 °C | -11.7 kcal/mol
6 | GTGCCAGGAAACCAGCAC ((((..(....)..)))) | 41.5 °C | -28.8 kcal/mol
7 | GCCTTCGGAAACGAAAGC ((.((((....)))).)) | 40.4 °C | -22 kcal/mol
8 | GATCGAGGGATCGATC ((((((....)))))) | 53.4 °C | -34.2 kcal/mol
9 | GACGCAGGAAACTGTGTC (((.(((....))).))) | 52.5 °C | -39.8 kcal/mol
10 | GATCTGGGGTCAGATC ((((((....)))))) | 48.7 °C | -34.5 kcal/mol
11 | GTACGTCGAAAGACCTAC (((.(((....))).))) | 34.3 °C | -13.6 kcal/mol
12 | GAATGCGAAAGCAGGTTC ((((((....)))..))) | 30.4 °C | -8.65 kcal/mol
13 | GTAGGCGAAAGCCGGTAC ((((((....)))..))) | 42.2 °C | -10.7 kcal/mol
14 | GACGTGCGAAAGCAGGTC (((.(((....))).))) | 62.4 °C | -36.2 kcal/mol
15 | GATCGACAGGTCGATC ((((((....)))))) | 60.3 °C | -39.1 kcal/mol
16 | GACTACCGAAAGGTCGTC (((.(((....))).))) | 48.6 °C | -39.4 kcal/mol
17 | GCATACGAAAGTATTTGC ((((((....)))..))) | 32.9 °C | -17.1 kcal/mol
18 | GTAGCAGCGAAAGCTTAC (((..(((....)))))) | 26.8 °C | -10.3 kcal/mol
19 | GATCTTCAGAAGATC ((((((...)))))) | 40.3 °C | -35.9 kcal/mol
20 | GCTCTTGGAAACAAGAAC (.(((((....))))).) | 31.4 °C | -16.3 kcal/mol
21 | GCGGGAGGCCGC ((((....)))) | 57.8 °C | -18.4 kcal/mol
22 | GCACCCACGAAAGTGTGC (((..(((....)))))) | 45.4 °C | -19 kcal/mol
23 | GATTCCGAAAGGATGATC ((((((....)))..))) | 31.8 °C | -21.8 kcal/mol
24 | GCGAGTCGTCGC ((((....)))) | 53.1 °C | -22.3 kcal/mol

Row | Sequence | Tm [1] | folding enthalpy [2]
25 | GTAGATCGAAAGATGTAC (((.(((....))).))) | 42.6 °C | -31.6 kcal/mol
26 | GTCGACGAAAGTCTCGAC ((((((....)))..))) | 41.8 °C | -18.3 kcal/mol
27 | GATCCGCTTCGGATC ((((((...)))))) | 58.6 °C | -39 kcal/mol
28 | GTCTCTTCGAAAGAAGAC (((..(((....)))))) | 32 °C | -9.3 kcal/mol
29 | GATCGTTTCAACGATC ((((((....)))))) | 59.7 °C | -42 kcal/mol
30 | GGCCTTGGAAACGAGGTC (.(((.(....).))).) | 43.2 °C | -31.3 kcal/mol
31 | GCGTGCAGACGC ((((....)))) | 62.5 °C | -20.4 kcal/mol
32 | GCTCGGCCGAAAGGCAGC (((..(((....)))))) | 55.6 °C | -8.78 kcal/mol
33 | GCGTTTGGAAACAAACAC (.(((((....))))).) | 40.6 °C | -12.8 kcal/mol
34 | GCTATGCGAAAGCTTGGC ((.(.((....)).).)) | 42.1 °C | -24.6 kcal/mol
35 | GATCGACTCTCGATC ((((((...)))))) | 50.9 °C | -40.6 kcal/mol
36 | GTCTTTCGAAAGAATGAC (((.(((....))).))) | 45.2 °C | -36.6 kcal/mol
37 | GCGTTGCAACGC ((((....)))) | 59 °C | -33.5 kcal/mol
38 | GCGGGCGAAAGCCTCGC ((((((....))).))) | 66.3 °C | -21.9 kcal/mol
39 | GCGTAATGACGC ((((....)))) | 51.5 °C | -23.2 kcal/mol
40 | GGTTGCGAAAGCAGGACC ((((((....)))..))) | 37.8 °C | -19.2 kcal/mol
41 | GCCTCGGCGAAAGCCGGC (((..(((....)))))) | 54.4 °C | -4.13 kcal/mol
42 | GACCGTCCGAAAGGAGTC (((..(((....)))))) | 28.6 °C | -11.8 kcal/mol
43 | GCCGCGCGAAAGCACTGC ((.(.((....)).).)) | 38.2 °C | -18.7 kcal/mol
44 | GAGCGGCGAAAGCCCCTC (((.(((....))).))) | 46.7 °C | -14.1 kcal/mol
45 | GTAGTAGGAAACTGCTAC ((((.((....)).)))) | 44.7 °C | -30.5 kcal/mol
46 | GAAGACCGAAAGGTTTTC (((.(((....))).))) | 47.9 °C | -27.4 kcal/mol
47 | GGGGGAGGAAACCCCCCC (((((.(....).))))) | 55.1 °C | -20.1 kcal/mol
48 | GCCGCAACGAAAGTTGGC (((..(((....)))))) | 48 °C | -11.2 kcal/mol

Row | Sequence | Tm [1] | folding enthalpy [2]
49 | GTGGGCGAAAGCCCCAC ((((((....))).))) | 60.2 °C | -11.3 kcal/mol
50 | GTGGCAGGAAACTGCTAC ((.((((....)))).)) | 53.1 °C | -26.4 kcal/mol
51 | GCATCGCGAAAGCGCTGC (((.(((....))).))) | 56 °C | -42 kcal/mol
52 | GATCTATATTAGATC ((((((...)))))) | 40.9 °C | -26.1 kcal/mol
53 | GGTCCTGGAAACAGGGTC (..((((....))))..) | 37.8 °C | -16.1 kcal/mol
54 | GGCTATGGAAACATGGCC (((.(((....))).))) | 53.2 °C | -53.7 kcal/mol
55 | GCGACCGGAAACAGCCGC (((.(.(....).).))) | 32.5 °C | -21.1 kcal/mol
56 | GGATAGTCGAAAGACTCC (((..(((....)))))) | 33.1 °C | -13.6 kcal/mol
57 | GTCAGTCGAAAGACGAC (((.(((....)))))) | 53.1 °C | -32 kcal/mol
58 | GATCACGTCTGTGATC ((((((....)))))) | 59.5 °C | -37.7 kcal/mol
59 | GCGCGTCGAAAGACTCGC (((.(((....))).))) | 58.4 °C | -38.7 kcal/mol
60 | GATCCATTTCTGGATC ((((((....)))))) | 51 °C | -34.3 kcal/mol
61 | GTTAGGCGAAAGCCAAC (((.(((....)))))) | 50.7 °C | -12.7 kcal/mol
62 | GGGAAACGAAAGTTCCCC (((.(((....))).))) | 51 °C | -30.6 kcal/mol
63 | GCTGTCGAAAGACGAAGC ((((((....)))..))) | 44.3 °C | -18.4 kcal/mol
64 | CGGTCGGAAACGACGCCG ((((((....)))..))) | 36.7 °C | -11.7 kcal/mol
65 | GGAACGCCGAAAGGCTCC (((..(((....)))))) | 33 °C | -9.39 kcal/mol
66 | GATCCAGGAAACTGGGTC ((.((((....)))).)) | 49.9 °C | -29.9 kcal/mol
67 | GCTTCCGAAAGGATAGC ((((((....))).))) | 48.7 °C | -24.9 kcal/mol
68 | GCAAACGAAAGTTGTTGC ((((((....)))..))) | 32.9 °C | -22.5 kcal/mol
69 | TCGGTGAAAACCGA (((((....))))) | 53 °C | -17.7 kcal/mol
70 | GTGTTCCGAAAGGACCAC (((.(((....))).))) | 49.7 °C | -38.4 kcal/mol
71 | GCATTAGGAAACTGATGC ((((.((....)).)))) | 45.4 °C | -36.7 kcal/mol
72 | CGCCCGGAAACGGCTGCG ((((((....)))..))) | 46.2 °C | -21.1 kcal/mol

Row | Sequence | Tm [1] | folding enthalpy [2]
73 | GATTGAGGAAACTCAGTC ((.((((....)))).)) | 36.6 °C | -26.8 kcal/mol
74 | GTCCGCCGAAAGGCCGAC (((.(((....))).))) | 49.2 °C | -20.5 kcal/mol
75 | GGCGCCGGAAACAGCGCC (((((.(....).))))) | 65.2 °C | -34.8 kcal/mol
76 | GCGACGAGTCGC ((((....)))) | 60.6 °C | -36.6 kcal/mol
77 | GGAATCGAAAGATATTCC ((((((....)))..))) | 29.7 °C | -16 kcal/mol
78 | GATCGTGCCCACGATC ((((((....)))))) | 59.7 °C | -39.8 kcal/mol
79 | GCAAGGCGAAAGCCCTGC (((.(((....))).))) | 50.7 °C | -31.3 kcal/mol
80 | GTGGCAGGAAACTGCCGC (.(((((....))))).) | 61.1 °C | -18.3 kcal/mol
81 | GCGGTTAACCGC ((((....)))) | 66.7 °C | -28.7 kcal/mol
82 | GATCGCCCACGCGATC ((((((....)))))) | 68.1 °C | -35 kcal/mol
83 | GGTCCCCGAAAGGGCACC (((.(((....))).))) | 49 °C | -19.3 kcal/mol
84 | GCATCGCGAAAGCAATGC ((((.((....)).)))) | 60.2 °C | -24.6 kcal/mol
85 | GATCTCGTTCGAGATC ((((((....)))))) | 60.9 °C | -41.4 kcal/mol
86 | GTGCCTCCGAAAGGACAC (((..(((....)))))) | 52.4 °C | -8.63 kcal/mol
87 | GGGTCCCGAAAGGGCCCC (((.(((....))).))) | 67.2 °C | -17.9 kcal/mol
88 | GCCTGAACGAAAGTTGGC (((..(((....)))))) | 45.5 °C | -23.2 kcal/mol
89 | GGGCCTGGAAACAAGCCC ((((.((....)).)))) | 47.4 °C | -33.3 kcal/mol
90 | CGGGCGGAAACGCGACCG ((((((....)))..))) | 57.8 °C | -30.5 kcal/mol
91 | GATCCTCGTAAGGATC ((((((....)))))) | 54.5 °C | -35.3 kcal/mol
92 | GCTCACGGAAACGTGGGC ((.((((....)))).)) | 59.6 °C | -47.8 kcal/mol
93 | GATCCCTTCGGGGATC ((((((....)))))) | 65.2 °C | -39.8 kcal/mol
